pIC50, pKi: −log10 of the molar value.
Experiments:
[1] = Drug uptake in C57BL/6 mouse kidney at 40 mg/kg, po administered via gavage by LC-MS/MS analysis; type: ADME, organism-based; details: in vivo
Histone deacetylase 8 = molecular target: T1, Histone deacetylase 8 (Homo sapiens, UniProt Q9BY41); experiment: Inhibition of human full-length recombinant HDAC8 expressed in baculovirus infected Sf9 insect cells using fluorogenic peptide RHKAcKAc as substrate after 2 hrs
T1 sequence (Q9BY41 whole entry): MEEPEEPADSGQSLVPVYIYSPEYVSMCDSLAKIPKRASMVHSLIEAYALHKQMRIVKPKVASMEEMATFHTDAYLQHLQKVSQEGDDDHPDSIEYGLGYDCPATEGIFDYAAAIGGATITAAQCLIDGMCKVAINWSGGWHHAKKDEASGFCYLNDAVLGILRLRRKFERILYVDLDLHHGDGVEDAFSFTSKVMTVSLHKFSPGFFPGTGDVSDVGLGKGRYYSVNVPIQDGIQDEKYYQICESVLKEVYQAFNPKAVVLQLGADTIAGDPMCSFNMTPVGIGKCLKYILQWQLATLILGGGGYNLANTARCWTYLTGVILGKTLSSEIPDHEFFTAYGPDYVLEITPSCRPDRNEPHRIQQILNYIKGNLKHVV

[2] = molecular target: T2, Protein deacetylase HDAC6 (Homo sapiens, UniProt Q9UBN7); experiment: Competitive inhibition of human full-length recombinant HDAC6 expressed in baculovirus infected Sf9 insect cells using Boc-Lys (Ac)-AMC as substrate preincubated for 10 mins followed by substrate addition and measured after 30 mins by fluorescence assay
T2 sequence (Q9UBN7 whole entry): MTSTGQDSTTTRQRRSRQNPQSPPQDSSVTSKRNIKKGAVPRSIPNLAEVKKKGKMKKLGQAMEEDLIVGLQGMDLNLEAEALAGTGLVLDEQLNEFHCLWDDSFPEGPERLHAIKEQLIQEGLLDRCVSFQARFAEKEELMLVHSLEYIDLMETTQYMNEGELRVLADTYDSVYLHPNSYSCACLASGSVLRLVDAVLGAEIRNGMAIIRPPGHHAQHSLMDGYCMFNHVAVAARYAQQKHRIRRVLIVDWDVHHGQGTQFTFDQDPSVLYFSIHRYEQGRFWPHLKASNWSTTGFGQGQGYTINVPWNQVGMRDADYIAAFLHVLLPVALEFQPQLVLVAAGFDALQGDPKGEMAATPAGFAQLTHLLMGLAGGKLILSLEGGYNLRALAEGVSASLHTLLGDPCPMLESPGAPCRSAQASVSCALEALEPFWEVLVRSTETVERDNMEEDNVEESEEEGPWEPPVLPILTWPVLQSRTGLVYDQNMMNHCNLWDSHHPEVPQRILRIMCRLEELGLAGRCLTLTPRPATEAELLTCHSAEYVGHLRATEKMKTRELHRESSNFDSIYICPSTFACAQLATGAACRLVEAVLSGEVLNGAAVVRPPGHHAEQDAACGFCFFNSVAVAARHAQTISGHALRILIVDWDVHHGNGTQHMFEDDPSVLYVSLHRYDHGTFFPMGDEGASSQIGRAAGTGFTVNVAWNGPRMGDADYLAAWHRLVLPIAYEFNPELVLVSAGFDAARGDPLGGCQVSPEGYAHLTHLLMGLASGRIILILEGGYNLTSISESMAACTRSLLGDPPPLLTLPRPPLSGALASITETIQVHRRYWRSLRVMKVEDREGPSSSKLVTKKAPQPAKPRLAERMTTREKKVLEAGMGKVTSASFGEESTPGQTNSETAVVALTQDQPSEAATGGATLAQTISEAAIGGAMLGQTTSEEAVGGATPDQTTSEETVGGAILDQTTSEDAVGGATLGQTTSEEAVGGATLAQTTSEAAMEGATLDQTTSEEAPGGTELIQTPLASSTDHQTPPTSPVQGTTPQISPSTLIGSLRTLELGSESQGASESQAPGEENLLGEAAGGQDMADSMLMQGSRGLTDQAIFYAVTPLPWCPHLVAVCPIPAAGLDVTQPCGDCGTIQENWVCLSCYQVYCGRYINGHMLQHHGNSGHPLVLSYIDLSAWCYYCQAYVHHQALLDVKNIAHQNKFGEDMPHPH

[3] = molecular target: T2, Protein deacetylase HDAC6; experiment: Competitive inhibition of human HDAC6 CD2 expressed in Escherichia coli BL21 (RIL) using Boc-Lys (Ac)-AMC as substrate preincubated for 10 mins followed by substrate addition and measured after 30 mins by fluorescence assay
[4] = test system: Lewis lung carcinoma cell line; experiment: Cytotoxicity against mouse LL/2 cells after 72 hrs by MTT assay; type: functional, cell-based
[5] = test system: Lewis lung carcinoma cell line; experiment: Cytotoxicity against mouse LL/2 cells at 4 uM after 72 hrs by MTT assay relative to control; type: functional
How it was run: (§1)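 Mouse LL/2 cells treated with inhibitor alone or combined with paclitaxel for 3 days. Viability measured by MTT assay relative to untreated control.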

[6] = test system: Lewis lung carcinoma cell line; experiment: Cytotoxicity against mouse LL/2 cells at 4 uM after 72 hrs in presence of paclitaxel by MTT assay relative to control; type: functional; how it was run: as §1
[7] = test system: Lewis lung carcinoma cell line; experiment: Induction of apoptosis in mouse LL/2 cells assessed as necrotic cells at 4 uM after 24 hrs by Annexin V/propidium iodide staining-based flow cytometric analysis (reference value: 7.3%); type: functional
[8] = test system: Lewis lung carcinoma cell line; experiment: Induction of apoptosis in mouse LL/2 cells assessed as early apoptotic cells at 4 uM after 24 hrs in presence of paclitaxel by Annexin V/propidium iodide staining-based flow cytometric analysis (reference value: 1.8%); type: functional
[9] = test system: Lewis lung carcinoma cell line; experiment: Induction of apoptosis in mouse LL/2 cells assessed as necrotic cells at 4 uM after 24 hrs in presence of paclitaxel by Annexin V/propidium iodide staining-based flow cytometric analysis (reference value: 7.3%); type: functional
A549 [10] = experiment: Induction of apoptosis in human A549 cells assessed as viable cells at 4 uM after 24 hrs in presence of paclitaxel by Annexin V/propidium iodide staining-based flow cytometric analysis (reference value: 96.2%); type: functional
A549 [11] = experiment: Induction of apoptosis in human A549 cells assessed as late apoptotic cells at 4 uM after 24 hrs in presence of paclitaxel by Annexin V/propidium iodide staining-based flow cytometric analysis (reference value: 1.6%); type: functional
A549 [12] = experiment: Induction of apoptosis in human A549 cells assessed as necrotic cells at 4 uM after 24 hrs in presence of paclitaxel by Annexin V/propidium iodide staining-based flow cytometric analysis (reference value: 1.1%); type: functional
[13] = AUC (0 to 24 hrs) in C57BL/6 mouse liver at 40 mg/kg, po administered via gavage by LC-MS/MS analysis; type: ADME, organism-based; parameters: dose 40 mg/kg, time < 24 hr, route oral; details: in vivo
[14] = Drug uptake in C57BL/6 mouse liver at 40 mg/kg, po administered via gavage by LC-MS/MS analysis; type: ADME, organism-based; details: in vivo
[15] = Drug uptake in C57BL/6 mouse kidney at 40 mg/kg, po administered via gavage co-administered with paclitaxel at 10 mg/kg, ip by LC-MS/MS analysis; type: ADME, organism-based; details: in vivo
[16] = Ratio of drug uptake in C57BL/6 mouse kidney at 40 mg/kg, po administered via gavage co-administered with paclitaxel at 10 mg/kg, ip by LC-MS/MS analysis to drug uptake in C57BL/6 mouse kidney at 40 mg/kg, po administered via gavage by LC-MS/MS analysis; type: ADME, organism-based; details: in vivo
[17] = Drug metabolism in C57BL/6 mouse liver assessed as hydroxylated metabolite formation at 40 mg/kg, po administered via gavage by LC-MS/MS analysis; type: ADME, organism-based; details: in vivo

Drug uptake [1]: 130 ng/g
pIC50 (Histone deacetylase 8): 6.51
pKi [2]: 8.80
pKi [3]: 8.43
AUC [13]: 6395 ng·h/g
Drug uptake [14]: 782 ng/g
Drug uptake [15]: 392 ng/g
Ratio [16]: 3
Drug metabolism [17]: Metabolite_Notdetected
SMILES: O=C(NO)c1ccc(Cn2c(=O)n(CCc3ccccc3)c(=O)c3ccccc32)cc1
pIC50 [4]: 5.10
Activity [5]: 10%
Activity [6]: 80 - 90%
Activity [7]: 2.3%
Activity [8]: 8.8%
Activity [9]: 5.3%
Activity (A549 [10]): 92.7%
Activity (A549 [11]): 1.3%
Activity (A549 [12]): 0.5%

— ChEMBL document CHEMBL4330076, “Quinazolin-2,4-dione-Based Hydroxamic Acids as Selective Histone Deacetylase-6 Inhibitors for Treatment of Non-Small Cell Lung Cancer” (J Med Chem, 2019)
